Measurements from different studies.
Protocols differ between the studies behind these lines.
Target: Calcium/calmodulin-dependent protein kinase type II subunit beta (CAMK2B, Homo sapiens, UniProt Q13554)

| SMILES | test | setting | quantity | value |
| --- | --- | --- | --- | --- |
| CS(=O)(=O)N1CCCC(NC(=O)[C@H](CCC2CCCCC2)NC(=O)c2ccc(CNc3ncnc4c3nnn4-c3ccccc3)cc2)C1 (stereo partly drawn) | cell-free assay, competition with immobilised ligand | 0.1 µM | remaining binding | 100% |
| Cc1ccc(Nc2nccc(N(C)c3ccc4c(C)n(C)nc4c3)n2)cc1S(N)(=O)=O | enzyme activity, inhibitor | 10 µM | inhibition | 29% |
| C[C@@H]1CN(c2cc(-c3nn(C)c4ccc(OC5(C)CC5)cc34)ncn2)C[C@H](C)O1 | cell-free assay, competition with immobilised ligand | 1 µM | remaining binding | 96% |
| COc1cc2ncnc(Nc3ccc(Oc4ccccc4)c(C)c3C)c2cc1OC | enzyme activity, inhibitor | 1 µM | inhibition | 12% |
| CNC(=O)c1cc(Oc2ccc(NC(=O)Nc3ccc(Cl)c(C(F)(F)F)c3)cc2)ccn1 | enzyme activity, inhibitor | 0.3 µM | inhibition | 27% |
| O=C(NCc1ncc(C(F)(F)F)cc1Cl)c1ccc2c(c1)C1(CCS(=O)(=O)CC1)[C@@H](C1CC1)N2S(=O)(=O)c1ccc(F)cc1 | cell-free assay, competition with immobilised ligand | 1 µM | remaining binding | 92% |
| Oc1ccc(-c2nc(-c3ccncc3)c(-c3ccc(F)cc3)[nH]2)cc1 | cell-free assay | 0.5 µM | remaining signal | 96.4% |
| CC(C)(C)c1nc2c(s1)c1nc(N)ncc1c1ccc(NS(=O)(=O)c3c(F)cccc3F)c(F)c12 | enzyme activity, inhibitor, radiometric | 1 µM | remaining activity | 83% |
| COc1ccc2c(c1)O[C@H](c1ccc(OC)c(OC)c1)C[C@@H]2NC(=O)C1(c2ccc3c(c2)OC(F)(F)O3)CC1 | cell-free assay, competition with immobilised ligand | 1 µM | remaining binding | 88% |
| CCCS(=O)(=O)Nc1ccc(F)c(C(=O)c2c[nH]c3ncc(-c4ccc(Cl)cc4)cc23)c1F | enzyme activity, inhibitor | 1 µM | inhibition | < 10% |
| O=c1c2ccccc2[nH]c(=S)n1CCN1CCC(=C(c2ccc(F)cc2)c2ccc(F)cc2)CC1 | enzyme activity, inhibitor | 0.5 µM | remaining activity | 102% |
| COc1cc(-c2cc(-c3ccc(N4CCNCC4)cc3)cnc2C)cc(OC)c1OC | enzyme activity, inhibitor | 1 µM | inhibition | 1% |
| CC/C(=N\NC(=O)NCc1cccc(O)c1)c1ccc(O)c(C)c1O | enzyme activity, inhibitor | 0.1 µM | inhibition | -4% |
| CCCOc1ccc(OC)c(F)c1C(=O)c1ccc(C(=O)N[C@@H]2CNC[C@H]2NC(=O)c2ccc3[nH]ncc3c2)cc1 | enzyme activity, inhibitor | 10 µM | remaining activity | 53% |
| CO[C@@H](C)c1c(Nc2ccc([C@H](N(C)C(=O)C3CCS(=O)(=O)CC3)C(F)(F)F)cc2)cnc2cc(Cl)nn12 | cell-free assay, competition with immobilised ligand | 1 µM | remaining binding | 94% |
| C[S+]([O-])c1ccc(-c2nc(-c3ccncc3)c(-c3ccc(F)cc3)[nH]2)cc1 (stereo not drawn) | cell-free assay | 0.5 µM | remaining signal | 97.6% |
| Cc1sc(C(=O)NC2COC2)cc1-n1cc(NC(=O)Nc2c(F)cccc2Cl)cn1 | enzyme activity, inhibitor | 10 µM | remaining activity | 100% |
| Nc1c(C(=O)NCc2ccc(C(=O)NCCCC3CCCCC3)cc2)cnn1-c1ccccc1 | cell-free assay, competition with immobilised ligand | 0.1 µM | remaining binding | 100% |
| COc1cc(Nc2c(C#N)cnc3cc(OCCCN4CCN(C)CC4)c(OC)cc23)c(Cl)cc1Cl | cell-free assay | 0.5 µM | remaining signal | 86.2% |
| Cc1cc(NC(=O)c2cccc3cc(-c4cccc5[nH]nc(N)c45)ccc23)ccc1F | enzyme activity, inhibitor | 0.1 µM | activity vs control | 94% |
| CCCCN(CCCC)C(=O)CN1C[C@H](c2cc(OC)c3c(c2)OCO3)[C@@H](C(=O)O)[C@@H]1CC(C)(C)CCC | cell-free assay, competition with immobilised ligand | 1 µM | remaining binding | 100% |
| c1ccc(CNc2nc(N3CCOc4ccccc43)nc3c2CCCC3)cc1 | target engagement in cells, inhibitor, chemoproteomics | 20 mM | inhibition | 12.7% |
| CCN(CC)CCNC(=O)c1c(C)[nH]c(/C=C2\C(=O)Nc3ccc(F)cc32)c1C | enzyme activity, inhibitor | 0.3 µM | inhibition | 57% |
| CC(C)(O)[C@H]1CC[C@H](Nc2ccc3ncc(-c4cccc(C(F)(F)F)c4)n3n2)CC1 | enzyme activity, inhibitor | 1 µM | remaining activity | 96.9% |
| CCN(CC)CCNC(=O)c1c(C)[nH]c(/C=C2\C(=O)Nc3ccc(Cl)cc32)c1C | enzyme activity, inhibitor | 0.5 µM | remaining activity | 27.3% |
| Cc1ccc(-n2nc(C(C)(C)C)cc2NC(=O)Nc2ccc(OCCN3CCOCC3)c3ccccc23)cc1 | enzyme activity, inhibitor | 10 µM | inhibition | 22% |
| CS(=O)(=O)CCNCc1ccc(-c2ccc3ncnc(Nc4ccc(OCc5cccc(F)c5)c(Cl)c4)c3c2)o1 | cell-free assay | 0.5 µM | remaining signal | 93.8% |
| Cc1ncc([N+](=O)[O-])n1C(=NO)c1ccccc1C(F)(F)F | enzyme activity, inhibitor | 10 µM | inhibition | 13.6% |
| CCC(=O)N[C@@H]1CC[C@H](C(=O)N(C)c2ccc(-c3nc4ccccc4o3)cc2)C1 | cell-free assay, competition with immobilised ligand | 1 µM | remaining binding | 100% |
| CC(C)c1ccc(NC(=O)c2cccs2)c(-c2nc3ccccc3[nH]c2=O)c1 | enzyme activity, inhibitor | 1 µM | activity vs control | 108% |
